The term bioavailability denotes the share of a dose that reaches the circulation, judged against a reference dose that is usually intravenous. The low end stands for little systemic uptake, the high end for much systemic uptake. What is called AUC is concentration integrated over time. A high value points to more exposure. For orientation: Cmax means the maximum level reached in the sampled fluid or tissue.

Structures are written as SMILES.

Twelve molecules from ChEMBL document CHEMBL2046298, “Lead optimization of purine based orally bioavailable Mps1 (TTK) inhibitors” (Bioorg Med Chem Lett, 2012) can be followed below.

Series [1] can be described thus: Oral bioavailability in CD-1 mouse at 10 mg/kg. It counts as ADME, organism-based. The note with it: in vivo. In a few lines:
(§1)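 CD-1 mice given 10 mg/kg orally in a DMA/PEG 400 solution formulation; matched IV arm at 2.5 mg/kg in DMA/PEG 400 for %F.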

Series [2] is described as follows: AUC in CD-1 mouse at 10 mg/kg, po. The class given is ADME, organism-based. Further details: dose 10 mg/kg, route oral. The note with it: plasma. Put shortly:
as §1

Series [3] in a line: Plasma concentration in CD-1 mouse at 10 mg/kg, po measured at 8 hrs. The class given is ADME, organism-based. Further details: dose 10 mg/kg, route oral. In a few lines: (§2)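 Abbreviated PK screen: CD-1 mice dosed orally at 10 mg/kg in DMA/PEG 400 solution; plasma levels determined at 4 and 8 h post-dose.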
Series [4] in a line: Plasma concentration in CD-1 mouse at 10 mg/kg, po measured at 4 hrs. It counts as ADME, organism-based. Details: dose 10 mg/kg, route oral. In a few lines: as §2
Series [5] is described as follows: Cmax in CD-1 mouse at 10 mg/kg, po. It counts as ADME, organism-based. Further details: dose 10 mg/kg, route oral. The note with it: in vivo. Put shortly: as §1
Series [6] in a line: Apparent permeability of the compound by PAMPA. The class given is ADME.

In turn, `Cc1cc(N2CCOCC2)ccc1Nc1nc(NC2CCCCC2)c2nc[nH]c2n1` had a bioavailability in series [1] of 20%.
Take `COc1cc(N2CCN(S(=O)(=O)CCCN3CCOCC3)CC2)ccc1Nc1nc(NC2CCCCC2)c2nc[nH]c2n1`: the bioavailability in series [1] worked out at 17.9%. The molecule further had an AUC in series [2] of 1730 ng·h/mL. The molecule further came in with a concentration at 8 h in series [3] of 17.5 ng/mL. In series [4], this molecule had a concentration at 4 h of 156 ng/mL. The molecule further gave a Cmax in series [5] of 1000 nM.
For the molecule `COc1cc(N2CCN(C(=O)N3CCN(C)CC3)CC2)ccc1Nc1nc(NC2CCCCC2)c2[nH]cnc2n1`, the Papp entry in series [6] was “impermeable”.
Molecule `COc1cc(N2CCN(Cc3ccccn3)CC2)ccc1Nc1nc(NC2CCCCC2)c2nc[nH]c2n1` registered a concentration at 8 h in series [3] of 2.9 ng/mL. The concentration at 4 h in series [4] is 66.3 ng/mL.
Consider `COc1cc(N2CCN(C(=O)N3CCC(O)C3)CC2)ccc1Nc1nc(NC2CCCCC2)c2nc[nH]c2n1` (stereo not drawn), for which the Papp entry in series [6] was “impermeable”.
For the molecule `COc1cc(N2CCC(N3CCOCC3)CC2)ccc1Nc1nc(NC2CCCCC2)c2nc[nH]c2n1`, in series [1], the bioavailability is 31%. Besides, the AUC in series [2] is 1710 ng·h/mL. For the same molecule, the concentration at 8 h in series [3] worked out at 44.2 ng/mL. The concentration at 4 h in series [4] was 105 ng/mL. In series [5], this molecule displayed a Cmax of 2600 nM.
In series [3], `COc1cc(N2CCC(C(=O)N3CCOCC3)CC2)ccc1Nc1nc(NC2CCCCC2)c2nc[nH]c2n1` had a concentration at 8 h of 1.68 ng/mL. Also, in series [4], the concentration at 4 h was 16.7 ng/mL.
In the case of `COc1cc(N2CCC(CN3CCOCC3)CC2)ccc1Nc1nc(NC2CCCCC2)c2nc[nH]c2n1`, the bioavailability in series [1] was more than 83%. This molecule also displayed an AUC in series [2] of 10700 ng·h/mL. In series [3], the concentration at 8 h was found to be 187 ng/mL. Further, the concentration at 4 h in series [4] amounted to 435 ng/mL. In series [5], this molecule registered a Cmax of 2600 nM.
In series [1], `COc1cc(N2CCC(CC(=O)N3CCOCC3)CC2)ccc1Nc1nc(NC2CCCCC2)c2nc[nH]c2n1` returned a bioavailability of 23.1%. For the same molecule, the AUC in series [2] came to 1650 ng·h/mL. Further, in series [3], the concentration at 8 h is 20.9 ng/mL. Besides, the concentration at 4 h in series [4] came to 97 ng/mL. This molecule also returned a Cmax in series [5] of 1400 nM.
The molecule `COc1cc(N2CCC(CC(=O)N3CCN(C)CC3)CC2)ccc1Nc1nc(NC2CCCCC2)c2[nH]cnc2n1` registered a bioavailability in series [1] of 6.9%. Besides, the AUC in series [2] was determined as 547 ng·h/mL. For the same molecule, the concentration at 8 h in series [3] was determined as 39.9 ng/mL. This molecule also gave a concentration at 4 h in series [4] of 180 ng/mL. The Cmax in series [5] was found to be 300 nM.
With `COc1cc(N2CCC(CC(=O)N3CCC(N(C)C)C3)CC2)ccc1Nc1nc(NC2CCCCC2)c2nc[nH]c2n1` (stereo not drawn), in series [6], the Papp result is given as “impermeable”.
The molecule `COc1cc(N2CCC(CC(=O)N3CCCC3)CC2)ccc1Nc1nc(NC2CCCCC2)c2nc[nH]c2n1` registered a bioavailability in series [1] of 36%. Besides, the AUC in series [2] worked out at 1770 ng·h/mL. The same molecule had a concentration at 8 h in series [3] of 69.2 ng/mL. Moreover, the concentration at 4 h in series [4] is 138 ng/mL. In series [5], the highest level (Cmax) was 1800 nM.
